Drawing on ChEMBL document CHEMBL4251648, “Synthesis and bioevaluation and doking study of 1H-pyrrolo[2,3-b]pyridine derivatives bearing aromatic hydrazone moiety as c-Met inhibitors” (Eur J Med Chem, 2018), this text covers IC50 and Activity for two compounds.

As a reminder, the pIC50 is the IC50 on a negative log10 scale, so that one unit is a factor of ten.

Assay [1] deals with A549. The experiment in a line: Antiproliferative activity against human A549 cells after 72 hrs by MTT assay. The class given is functional, cell-based. The following applies: for pIC50: Homo sapiens, A549, 72 h, read-out: IC50. The gist of the method:
(§1)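 Cells grown in MEM with 10% FBS. About 4×10³ cells per well, pre-incubated 24 h at 37°C in 5% CO₂. Compound added at final concentrations, then 72 h. MTT added at 5 µg/mL final for 4 h at 37°C. Tested three times; IC50 taken as the average of […] determinations.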
On the technique in general: Formazan colour is commonly taken as a measure of viable cells.

A further assay deals with HepG2. Briefly: Antiproliferative activity against human HepG2 cells after 72 hrs by MTT assay. The class given is functional, cell-based. The following applies: for pIC50: Homo sapiens, HepG2, 72 h, read-out: IC50. The gist of the method: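 Cells grown in MEM with 10% FBS. About 4×10³ cells per well, pre-incubated 24 h at 37°C in 5% CO₂. Compound added at final concentrations, then 72 h. MTT added at 5 µg/mL final for 4 h at 37°C. Formazan dissolved in DMSO and read at 492 nm against 630 nm reference. Tested three times; IC50 taken as the average of […] determinations.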

Another assay relates to MCF7. The experiment in a line: Antiproliferative activity against human MCF7 cells after 72 hrs by MTT assay. The class given is functional, cell-based. The following applies: for pIC50: Homo sapiens, MCF7, 72 h, read-out: IC50. The gist of the method: as §1
The test system of the next assay is PC-3. Briefly: Antiproliferative activity against human PC3 cells after 72 hrs by MTT assay. The class given is functional, cell-based. The following applies: for pIC50: Homo sapiens, PC-3, 72 h, read-out: IC50. The gist of the method: as §1
In assay [2] the target is Hepatocyte growth factor receptor (Homo sapiens, UniProt P08581). The experiment in a line: Inhibition of c-Met (unknown origin) using FAM-labeled peptide substrate after 10 mins by mobility shift assay.
Chain of Hepatocyte growth factor receptor (P08581 whole entry): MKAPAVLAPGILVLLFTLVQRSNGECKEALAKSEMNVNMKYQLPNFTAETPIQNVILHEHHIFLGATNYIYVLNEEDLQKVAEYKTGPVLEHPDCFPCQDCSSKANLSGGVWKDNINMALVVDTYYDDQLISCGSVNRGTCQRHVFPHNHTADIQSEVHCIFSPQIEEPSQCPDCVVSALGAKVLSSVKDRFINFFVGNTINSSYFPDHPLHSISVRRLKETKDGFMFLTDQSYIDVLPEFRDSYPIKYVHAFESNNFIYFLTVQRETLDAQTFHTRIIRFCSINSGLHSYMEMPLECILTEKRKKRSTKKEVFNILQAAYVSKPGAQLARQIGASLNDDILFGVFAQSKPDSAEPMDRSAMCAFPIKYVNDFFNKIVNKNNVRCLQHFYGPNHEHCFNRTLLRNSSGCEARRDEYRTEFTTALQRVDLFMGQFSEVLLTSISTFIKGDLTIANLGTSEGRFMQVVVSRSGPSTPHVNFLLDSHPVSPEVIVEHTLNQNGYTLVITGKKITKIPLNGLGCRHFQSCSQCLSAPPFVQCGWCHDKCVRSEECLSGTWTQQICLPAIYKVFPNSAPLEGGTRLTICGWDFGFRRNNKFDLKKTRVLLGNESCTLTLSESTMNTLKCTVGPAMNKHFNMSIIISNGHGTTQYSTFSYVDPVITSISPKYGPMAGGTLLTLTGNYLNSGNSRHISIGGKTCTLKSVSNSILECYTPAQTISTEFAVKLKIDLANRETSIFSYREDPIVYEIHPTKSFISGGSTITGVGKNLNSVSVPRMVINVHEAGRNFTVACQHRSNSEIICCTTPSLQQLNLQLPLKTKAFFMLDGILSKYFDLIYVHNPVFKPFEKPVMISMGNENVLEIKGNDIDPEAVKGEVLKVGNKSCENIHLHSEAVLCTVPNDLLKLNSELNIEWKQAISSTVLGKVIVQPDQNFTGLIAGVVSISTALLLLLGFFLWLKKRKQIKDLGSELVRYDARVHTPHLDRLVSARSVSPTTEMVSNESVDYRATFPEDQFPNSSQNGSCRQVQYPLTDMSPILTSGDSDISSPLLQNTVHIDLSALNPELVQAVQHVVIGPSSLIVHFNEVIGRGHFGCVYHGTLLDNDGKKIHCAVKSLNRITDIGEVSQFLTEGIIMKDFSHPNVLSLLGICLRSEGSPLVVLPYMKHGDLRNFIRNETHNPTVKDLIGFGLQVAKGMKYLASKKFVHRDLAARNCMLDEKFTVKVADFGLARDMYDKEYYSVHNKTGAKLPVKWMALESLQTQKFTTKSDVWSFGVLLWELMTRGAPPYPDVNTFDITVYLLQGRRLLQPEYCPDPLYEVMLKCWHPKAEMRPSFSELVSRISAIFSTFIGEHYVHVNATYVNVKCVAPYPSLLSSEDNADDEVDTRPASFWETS
Assay [3] concerns the target Vascular endothelial growth factor receptor 2 (Homo sapiens, UniProt P35968). Briefly: Inhibition of VEGFR2 (unknown origin).
Assay [4] concerns the target Epidermal growth factor receptor (Homo sapiens, UniProt P00533). Briefly: Inhibition of EGFR (unknown origin).
For assay [5], the target named is T1, Receptor-type tyrosine-protein kinase FLT3 (Homo sapiens, UniProt P36888).
T1 sequence (P36888 whole entry): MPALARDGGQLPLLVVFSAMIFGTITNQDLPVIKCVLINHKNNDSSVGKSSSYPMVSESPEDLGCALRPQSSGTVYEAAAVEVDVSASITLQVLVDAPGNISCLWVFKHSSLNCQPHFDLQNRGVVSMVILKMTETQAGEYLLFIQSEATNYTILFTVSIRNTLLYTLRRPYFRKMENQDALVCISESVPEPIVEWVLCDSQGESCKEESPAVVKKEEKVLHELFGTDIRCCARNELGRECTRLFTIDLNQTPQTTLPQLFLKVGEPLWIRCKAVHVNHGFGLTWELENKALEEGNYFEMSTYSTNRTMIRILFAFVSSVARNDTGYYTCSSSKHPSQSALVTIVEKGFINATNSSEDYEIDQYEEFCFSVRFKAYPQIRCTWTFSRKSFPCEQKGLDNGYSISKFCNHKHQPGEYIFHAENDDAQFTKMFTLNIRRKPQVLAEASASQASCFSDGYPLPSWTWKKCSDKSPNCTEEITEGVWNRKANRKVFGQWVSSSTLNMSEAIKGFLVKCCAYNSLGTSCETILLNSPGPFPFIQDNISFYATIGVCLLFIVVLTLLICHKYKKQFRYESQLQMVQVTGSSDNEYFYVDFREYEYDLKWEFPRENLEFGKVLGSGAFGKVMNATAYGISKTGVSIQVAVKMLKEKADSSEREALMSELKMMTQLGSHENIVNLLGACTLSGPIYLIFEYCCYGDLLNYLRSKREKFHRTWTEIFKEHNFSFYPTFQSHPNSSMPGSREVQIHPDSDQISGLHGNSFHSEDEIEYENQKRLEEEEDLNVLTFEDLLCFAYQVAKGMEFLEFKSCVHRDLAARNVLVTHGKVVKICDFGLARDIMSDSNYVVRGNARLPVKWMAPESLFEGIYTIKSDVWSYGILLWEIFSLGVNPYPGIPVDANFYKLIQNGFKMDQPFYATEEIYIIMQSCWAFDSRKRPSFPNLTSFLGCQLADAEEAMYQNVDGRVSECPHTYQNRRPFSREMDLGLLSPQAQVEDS
Briefly: Inhibition of FLT3 (unknown origin).

Assay [6] concerns A549. The experiment in a line: Antiproliferative activity against human A549 cells at 0.08 to 8 ug/ml by MTT assay. The class given is functional, cell-based. The following applies: TDE = time-dependent effect.
The test system of assay [7] is A549. Briefly: Induction of apoptosis in human A549 cells assessed as change in cell morphology at 0.8 uM after 12 hrs by acridine orange staining-based fluorescence microscopic method. The class given is functional. The method in brief:
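A549 cells in MEM with 10% FBS, about 2×10⁴ per well, pre-incubated 24 h at 37°C in 5% CO₂. Given drug-free medium or 0.80 µM compound for 12 h. Stained with acridine orange in PBS at 10 µg/mL final for 10 min in the dark, washed three times with PBS, and nuclear morphology viewed by fluorescence microscopy.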

The test system of assay [8] is A549. Briefly: Cell cycle arrest in human A549 cells assessed as accumulation at G1 phase at 4 uM after 12 hrs by propidium iodide staining-based flow cytometry (reference value: 27.08%). It counts as functional. Background: Flow cytometry measures light scatter and fluorescence of single cells or particles in a stream.
For assay [9], the system named is A549. Briefly: Cell cycle arrest in human A549 cells assessed as accumulation at S phase at 4 uM after 12 hrs by propidium iodide staining-based flow cytometry (reference value: 48.44%). It counts as functional.
Assay [10] concerns A549. Briefly: Cell cycle arrest in human A549 cells assessed as accumulation at G2/M phase at 4 uM after 12 hrs by propidium iodide staining-based flow cytometry (reference value: 23.62%). It counts as functional.
In assay [11] the test system is A549. The experiment in a line: Cell cycle arrest in human A549 cells assessed as accumulation at sub-G1 phase at 4 uM after 12 hrs by propidium iodide staining-based flow cytometry (reference value: 0.06%). The class given is functional.

SMILES strings stand for the structures. pIC50: −log10 of the molar value. Calls of active or inactive are those of the source. No cut-off for these calls is given here.

Chain of Vascular endothelial growth factor receptor 2 (P35968 whole entry): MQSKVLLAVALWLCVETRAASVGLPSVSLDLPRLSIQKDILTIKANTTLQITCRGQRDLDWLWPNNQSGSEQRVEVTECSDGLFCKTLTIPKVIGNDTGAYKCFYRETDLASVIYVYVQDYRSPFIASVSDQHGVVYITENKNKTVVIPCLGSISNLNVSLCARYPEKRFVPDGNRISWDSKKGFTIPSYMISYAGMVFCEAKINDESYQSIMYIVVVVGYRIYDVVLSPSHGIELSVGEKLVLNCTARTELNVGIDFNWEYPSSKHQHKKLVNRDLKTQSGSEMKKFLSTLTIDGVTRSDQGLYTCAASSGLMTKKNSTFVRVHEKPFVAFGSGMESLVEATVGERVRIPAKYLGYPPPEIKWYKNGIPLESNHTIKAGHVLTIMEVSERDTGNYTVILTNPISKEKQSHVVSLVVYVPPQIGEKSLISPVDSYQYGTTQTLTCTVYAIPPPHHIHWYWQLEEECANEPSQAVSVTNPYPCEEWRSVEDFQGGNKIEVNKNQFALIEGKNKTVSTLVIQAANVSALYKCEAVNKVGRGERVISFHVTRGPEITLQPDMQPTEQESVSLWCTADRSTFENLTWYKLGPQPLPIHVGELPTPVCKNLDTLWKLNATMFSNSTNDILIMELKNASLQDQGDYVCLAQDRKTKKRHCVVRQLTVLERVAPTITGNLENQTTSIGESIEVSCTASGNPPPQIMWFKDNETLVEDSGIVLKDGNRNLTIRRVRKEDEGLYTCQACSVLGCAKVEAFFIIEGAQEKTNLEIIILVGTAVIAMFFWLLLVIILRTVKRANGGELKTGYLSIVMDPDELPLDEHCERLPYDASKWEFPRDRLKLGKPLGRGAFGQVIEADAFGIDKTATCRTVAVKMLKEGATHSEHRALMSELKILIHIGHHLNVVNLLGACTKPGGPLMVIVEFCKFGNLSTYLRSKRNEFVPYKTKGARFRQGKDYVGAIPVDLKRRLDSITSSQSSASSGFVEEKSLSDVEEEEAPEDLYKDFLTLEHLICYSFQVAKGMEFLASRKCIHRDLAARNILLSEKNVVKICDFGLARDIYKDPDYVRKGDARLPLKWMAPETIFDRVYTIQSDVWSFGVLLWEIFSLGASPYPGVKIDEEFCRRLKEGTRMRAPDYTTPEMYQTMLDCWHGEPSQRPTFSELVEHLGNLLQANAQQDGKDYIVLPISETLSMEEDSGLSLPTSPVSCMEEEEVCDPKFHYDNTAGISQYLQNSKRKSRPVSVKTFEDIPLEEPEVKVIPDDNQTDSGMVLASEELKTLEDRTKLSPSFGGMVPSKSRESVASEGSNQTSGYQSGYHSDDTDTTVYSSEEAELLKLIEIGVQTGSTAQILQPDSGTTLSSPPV
Chain of Epidermal growth factor receptor (P00533 whole entry): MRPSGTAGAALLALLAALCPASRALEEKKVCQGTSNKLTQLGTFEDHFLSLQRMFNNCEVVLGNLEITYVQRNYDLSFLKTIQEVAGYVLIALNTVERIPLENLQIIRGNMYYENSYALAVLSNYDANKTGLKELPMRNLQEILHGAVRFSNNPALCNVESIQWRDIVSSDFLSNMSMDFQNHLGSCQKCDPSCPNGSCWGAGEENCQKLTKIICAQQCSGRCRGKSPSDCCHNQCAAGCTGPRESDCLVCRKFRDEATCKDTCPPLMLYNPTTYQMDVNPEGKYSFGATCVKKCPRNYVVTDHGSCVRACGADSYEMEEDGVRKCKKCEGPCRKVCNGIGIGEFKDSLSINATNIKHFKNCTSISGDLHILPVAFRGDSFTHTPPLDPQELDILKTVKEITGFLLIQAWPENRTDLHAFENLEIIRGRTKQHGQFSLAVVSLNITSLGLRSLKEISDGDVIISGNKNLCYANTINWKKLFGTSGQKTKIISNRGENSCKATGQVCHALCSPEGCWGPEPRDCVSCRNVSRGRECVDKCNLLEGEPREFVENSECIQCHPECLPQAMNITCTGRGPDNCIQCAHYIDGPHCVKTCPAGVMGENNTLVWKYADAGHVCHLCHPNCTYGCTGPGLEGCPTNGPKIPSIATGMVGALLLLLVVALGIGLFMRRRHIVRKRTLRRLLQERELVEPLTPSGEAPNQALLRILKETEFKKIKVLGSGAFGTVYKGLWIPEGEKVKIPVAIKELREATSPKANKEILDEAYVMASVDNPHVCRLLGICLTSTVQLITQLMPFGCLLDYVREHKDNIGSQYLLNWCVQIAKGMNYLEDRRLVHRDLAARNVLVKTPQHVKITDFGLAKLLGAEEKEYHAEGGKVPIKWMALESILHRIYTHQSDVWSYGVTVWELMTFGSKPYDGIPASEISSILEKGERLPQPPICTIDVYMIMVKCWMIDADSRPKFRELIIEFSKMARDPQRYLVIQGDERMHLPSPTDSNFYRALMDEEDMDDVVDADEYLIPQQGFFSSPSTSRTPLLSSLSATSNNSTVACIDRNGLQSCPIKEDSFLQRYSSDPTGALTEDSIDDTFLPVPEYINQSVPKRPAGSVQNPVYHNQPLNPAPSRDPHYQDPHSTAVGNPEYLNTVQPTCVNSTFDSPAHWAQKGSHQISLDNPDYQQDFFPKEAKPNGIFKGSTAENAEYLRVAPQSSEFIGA

On to `O=C(N/N=C/c1cccn1CCCN1CCCC1)Nc1ccc(Oc2ccnc3[nH]ccc23)cc1`, for which the pIC50 in the assay with A549 [1] is 5.89; with HepG2, 5.85; in the assay with MCF7 it was 5.34; with PC-3 it was 5.37; in assay [2], 6.04; in assay [3] it was 4.84. Also, the pIC50 in assay [4] is 4.35; in [5] it was 5.42.
In the case of `O=C(N/N=C/c1ccc(Br)cc1)Nc1ccc(Oc2ccnc3[nH]ccc23)c(F)c1`, the Activity result is “Dose-dependent effect” in the assay with A549 [1]; “Dose-dependent effect” with HepG2; “Dose-dependent effect” in the assay on MCF7; “Dose-dependent effect” with PC-3; “Tde” in the assay on A549 [6]; 10.67% in the assay on A549 [8]. For the same compound, the Activity in the assay with A549 [9] was found to be 7.08%; with A549 [10], 79.86%; in the assay with A549 [11], 0.01%. In addition, the pIC50 in the assay on A549 [1] was 6.09; in the assay with HepG2, 6.00; in the assay with MCF7 it was 6.03; with PC-3 it was 6.04; in assay [2], 6.30; in assay [3], 5.05. Also, the pIC50 is under 4.00 in assay [4] and 5.59 in assay [5]. For the same compound, the result in the assay on A549 [7] was Active.
